From PubChem BioAssay
Calls of active or inactive are those of the source. Cut-off read from the data, not from the text of the source, unless noted: active = inhibition above about 30%; inactive = the rest.

What was measured:
[1] = reduced viability of SK-BR-3 breast cancer cells – cell-based, 24 h, human, pilot screen (AID 572;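 active = viability at or below 10% of carrier control in both of two separate runs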;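 note: compound exposure lasted between 18 and 24 h rather than exactly 24 h; 100% = carrier-treated control wells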); conditions: SK-BR-3 viability, CellTiter-Glo luminescence, at 10 µM, stronger effect = lower value
[2] = HUVEC growth inhibition – cell-based, human, primary screen (AID 575;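 active = viability at or below 30% in both replicate assays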;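 note: 100% = median of untreated cell wells with 0.1% DMSO on each plate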); conditions: HUVEC proliferation, CellTiter-Glo luminescence, 72 h; at 10 µM; stronger effect = lower value
In short: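 Assay system: Primary human umbilical vein endothelial cells | Quantity: 1250 cells per well | Medium: Supplemented EBM, 2% fetal bovine serum | Detection: CellTiter-Glo luminescence measuring cellular ATP | Read-out: % viability vs DMSO wells | Plate: Collagen-coated 384-well format | Times: 72 h exposure, 37 °C, 5% CO2, 30 min RT equilibration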

[3] = H69AR cell proliferation blockers – human, duplicate replicates, primary screen (AID 580;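 active = viability at or under a set limit in both replicates, limit being median viability minus 3 SD, cut at about 48% in these data, passing the limit was not always enough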;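 note: 100% = mean luminescence of untreated wells and 0% = no signal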); conditions: H69AR lung tumor cells viability, ATP luminescence, 72 h; at 10 µM; stronger effect = lower value
[4] = MRP1 drug-resistance reversers in H69AR cells – cell-based, doxorubicin co-treatment, pilot screen (AID 601;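 active = viability loss from added drug above about 55%, and viability with drug at most 40%, in both replicates, limit read from the data, passing the limit was not always enough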); conditions: CellTiter-Glo, 72 h, at 10 µM; for differential viability (reversal): stronger effect = higher value
[5] = yeast transport mutant growth inhibition pilot in 384-well plates, post-Golgi transport modulator project (AID 636; in the data active = inhibition above about 31%); conditions: absorbance 615 nm, about 18 h, stronger effect = higher value
[6] = growth suppression of yeast trafficking mutant, preliminary HTS, modulators of trafficking downstream of Golgi apparatus project, 1536-format plate, OD 615 nm (AID 637); conditions: yeast transport mutant growth, absorbance 615 nm, 18 h; stronger effect = higher value
[7] = H69AR cells + 2 uM doxorubicin, measured here: viability with 2 uM doxorubicin, stronger effect = lower value
[8] = H69AR cells, compound alone cytotoxicity

Row | Structure (SMILES) | viability [1] | viability [2] | viability [3] | differential viability (reversal) ([4]; H69AR cells + 2 uM doxorubicin) | viability [4, 7] [%] | viability [4, 8] [%] | inhibition [5] | inhibition [6]
1 | CN1CC=C2C(C#N)=C(N)C(C#N)(C#N)C(c3cccc(Cl)c3Cl)C2C1 (stereo unspecified) | 115% (inactive) | 69.7% (inactive) | 61.1% (inactive) | 1.02% (inactive) | 60.1 | 61.1 | -4.67% (inactive) | 2.13% (inactive)
2 | Cn1c(=O)c2c(ncn2CC(O)CO)n(C)c1=O (stereo unspecified) | 117% (inactive) | 92.8% (inactive) | 107% (inactive) | 12.3% (inactive) | 95 | 107 | -5.45% (inactive) | 3% (inactive)
3 | c1ccc(Cc2nn3c(Cn4cnc5ccccc54)nnc3s2)cc1 | 128% (inactive) | 78.9% (inactive) | 85.8% (inactive) | 3.46% (inactive) | 82.3 | 85.8 | -5.34% (inactive) | -0.65% (inactive)
4 | Cc1cc(C)n(-c2nc3sc4c(c3c3nnc(SCC(N)=O)n23)CC(C)(C)OC4)n1 | 84% (inactive) | 97.4% (inactive) | 90.7% (inactive) | 3.85% (inactive) | 86.8 | 90.7 | 0.68% (inactive) | -3.87% (inactive)
5 | Cc1nnc(NC(=O)CCC(=O)N2CCC(C)CC2)s1 | 86% (inactive) | 105% (inactive) | 90.8% (inactive) | 1.93% (inactive) | 88.9 | 90.8 | -3.01% (inactive) | 1.64% (inactive)
6 | C=CCn1c(SCC(=O)NCC2CCCO2)nc2scc(-c3ccco3)c2c1=O (stereo unspecified) | 112% (inactive) | 88.2% (inactive) | 92.9% (inactive) | -1.34% (inactive) | 94.2 | 92.9 | -3.84% (inactive) | 2.58% (inactive)
7 | NC(=O)c1ccsc1NC(=O)COC(=O)Cc1ccsc1 | 87% (inactive) | 100% (inactive) | 110% (inactive) | -0.11% (inactive) | 110 | 110 | -4.25% (inactive) | 1.27% (inactive)
8 | CCOC(=O)C1=C(C)NC(C)=C(C(=O)OC)C1c1cccc([N+](=O)[O-])c1 (stereo unspecified) | 68% (inactive) | 58% (inactive) | 83% (inactive) | -14.7% (inactive) | 97.7 | 83 | 5.58% (inactive) | -1.17% (inactive)
9 | O=C(O)Cc1ccc(-c2ccccc2)cc1 | 112% (inactive) | 84.3% (inactive) | 85.7% (inactive) | -0.76% (inactive) | 86.4 | 85.7 | -2.21% (inactive) | 5.33% (inactive)
10 | C/C(Nc1cccc(F)c1)=C(/C#N)C(N)=O | 107% (inactive) | 122% (inactive) | 99.2% (inactive) | 5.34% (inactive) | 93.9 | 99.2 | -4.32% (inactive) | -5.64% (inactive)
11 | CCN1C(=O)C(C(=O)Nc2ccc(OC)cc2)C2CC1(C)Oc1ccccc12 (stereo unspecified) | 80% (inactive) | 110% (inactive) | 86.4% (inactive) | -10% (inactive) | 96.4 | 86.4 | -8.51% (inactive) | -1.64% (inactive)
12 | O=C(NC1CCCCCCC1)C1CCN(c2nc3ccccc3o2)CC1 | 106% (inactive) | 85.7% (inactive) | 92.2% (inactive) | -2.57% (inactive) | 94.7 | 92.2 | 7.2% (inactive) | 1.09% (inactive)
13 | Cc1c(NC(=O)c2nn(C)c(=O)c3ccccc23)c(=O)n(-c2ccccc2)n1C | 94% (inactive) | 108% (inactive) | 97.9% (inactive) | 8.84% (inactive) | 89.1 | 97.9 | -1.92% (inactive) | -8.06% (inactive)
14 | O=C(CCn1c(=O)c2ccccc2n(CC(=O)NCCC2=CCCCC2)c1=O)NCc1ccco1 | 99% (inactive) | 90.9% (inactive) | 92.2% (inactive) | 5.12% (inactive) | 87 | 92.2 | -5.06% (inactive) | -2.79% (inactive)
15 | O=C(CNC(=O)c1cc2ccccc2o1)NCc1cccs1 | 122% (inactive) | 80.8% (inactive) | 84.4% (inactive) | -4.37% (inactive) | 88.8 | 84.4 | 0.26% (inactive) | 5.74% (inactive)
16 | Cc1ccc(-c2nnc(-c3cccc(Br)c3)o2)cc1 | 106% (inactive) | 99.7% (inactive) | 89.6% (inactive) | -3% (inactive) | 92.7 | 89.6 | -6.76% (inactive) | 4% (inactive)
17 | COc1ccccc1N1CCN(C(=O)CN(Cc2ccc(Cl)cc2)S(C)(=O)=O)CC1 | 91% (inactive) | 88.7% (inactive) | 99.8% (inactive) | 4.09% (inactive) | 95.7 | 99.8 | -5.45% (inactive) | -0.49% (inactive)
18 | Cc1[nH]c2ccc(F)cc2c(=O)c1SC(F)(F)C(F)C(F)(F)F (stereo unspecified) | 72% (inactive) | 92.5% (inactive) | 83.3% (inactive) | -14.3% (inactive) | 97.6 | 83.3 | -5.95% (inactive) | -5.27% (inactive)
19 | CC(C)(C)C(=O)OCC1OC(n2cnc(C(N)=O)n2)C(O)C1O (stereo unspecified) | 89% (inactive) | 99.1% (inactive) | 96.1% (inactive) | 1.56% (inactive) | 94.5 | 96.1 | -8.22% (inactive) | -2.36% (inactive)

Row | Structure (SMILES) | viability [1] | viability [2] | viability [3] | differential viability (reversal) ([4]; H69AR cells + 2 uM doxorubicin) | viability [4, 7] [%] | viability [4, 8] [%] | inhibition [5] | inhibition [6]
20 | COC(=O)C1C2C=CC3(CN(CC4CCCO4)C(=O)C13)O2 (stereo unspecified) | 78% (inactive) | 114% (inactive) | 102% (inactive) | -9.38% (inactive) | 111 | 102 | -6.99% (inactive) | -0.18% (inactive)
21 | O=C(NO)c1ccccc1O | 109% (inactive) | 86.7% (inactive) | 105% (inactive) | 23.1% (inactive) | 81.8 | 105 | -1.95% (inactive) | 6.83% (inactive)
22 | CCOc1ncccc1C(=O)Nc1ccc(Cl)cc1 | 92% (inactive) | 91.4% (inactive) | 79.8% (inactive) | -3.41% (inactive) | 83.2 | 79.8 | 1.17% (inactive) | 0.49% (inactive)
23 | Cc1nc2ncnn2c(C)c1CCC(=O)NCCCN1CCN(c2cccc(Cl)c2)CC1 | 78% (inactive) | 76.4% (inactive) | 96.5% (inactive) | 6.44% (inactive) | 90.1 | 96.5 | -2.21% (inactive) | -3.77% (inactive)
24 | COc1ccccc1N(CC(=O)NC1CCCC1)C(=O)c1csnn1 | 97% (inactive) | 89.7% (inactive) | 90% (inactive) | 32.5% (inactive) | 57.5 | 90 | -1.47% (inactive) | -8.36% (inactive)
25 | O=C(COC(=O)c1cccc(S(=O)(=O)N2CCc3ccccc32)c1)NC1CCS(=O)(=O)C1 (stereo unspecified) | 90% (inactive) | 114% (inactive) | 102% (inactive) | 0.47% (inactive) | 101 | 102 | -4.05% (inactive) | -7.64% (inactive)
26 | COCCCNCC(=O)Nc1ccc(OC(F)(F)F)cc1 | 102% (inactive) | 113% (inactive) | 98.5% (inactive) | 13% (inactive) | 85.5 | 98.5 | -9.2% (inactive) | -5.82% (inactive)
27 | COc1cccc(NC(=O)N2CCC(N3CCCCC3)CC2)c1 | 92% (inactive) | 88.2% (inactive) | 94.5% (inactive) | -2.56% (inactive) | 97.1 | 94.5 | -4.29% (inactive) | -0.49% (inactive)
28 | CCOC(=O)c1cnc(C(C)(C)C)[nH]c1=O | 106% (inactive) | 102% (inactive) | 95.8% (inactive) | 7.84% (inactive) | 88 | 95.8 | -6.22% (inactive) | -0.91% (inactive)
29 | COC(=O)Cc1cc(=O)n(-c2ccccc2)[nH]1 | 95% (inactive) | 91.2% (inactive) | 87.9% (inactive) | -0.48% (inactive) | 88.4 | 87.9 | -9.45% (inactive) | 0.73% (inactive)
30 | Cc1ccc(NC(=O)COC(=O)c2ccn(C)n2)cc1 | 76% (inactive) | 90.8% (inactive) | 87.2% (inactive) | 7.78% (inactive) | 79.4 | 87.2 | -2.74% (inactive) | -1.09% (inactive)
31 | CCOC(=O)C1/C(=N\O)CC(C)(O)C(C(=O)OCC)C1c1ccc(N(C)C)cc1 (stereo unspecified) | 72% (inactive) | 96.9% (inactive) | 87.5% (inactive) | -13.3% (inactive) | 101 | 87.5 | 1.64% (inactive) | 5.48% (inactive)
32 | Cc1cc(C)nc(NC2=NCC(=O)N2c2ccc(Cl)cc2)n1 | 99% (inactive) | 117% (inactive) | 97.1% (inactive) | 1.69% (inactive) | 95.4 | 97.1 | -7.03% (inactive) | 0.55% (inactive)
33 | Cc1cc(C(=O)Nc2nnc(C(F)(F)F)s2)no1 | 98% (inactive) | 107% (inactive) | 105% (inactive) | 5.13% (inactive) | 99.8 | 105 | -7.4% (inactive) | 0.32% (inactive)
34 | CC1CCCCC1NC(=O)COc1ccc(-n2cnnn2)cc1 (stereo unspecified) | 100% (inactive) | 103% (inactive) | 101% (inactive) | -0.38% (inactive) | 101 | 101 | 0% (inactive) | 0.73% (inactive)
35 | O=C(O)c1cc(-c2ccccc2)nc2ccccc12 | 91% (inactive) | 92.7% (inactive) | 76.7% (inactive) | 2.04% (inactive) | 74.6 | 76.7 | 2.99% (inactive) | 4.83% (inactive)
36 | CCC1CCCCN1S(=O)(=O)c1ccc(C(=O)Nc2nnc(-c3ccccc3Cl)o2)cc1 (stereo unspecified) | 74% (inactive) | 13.5% (active) | 20.1% (active) | -21.7% (inactive) | 41.8 | 20.1 | -0.13% (inactive) | 11.6% (inactive)
37 | O=C1c2ccccc2-c2ccc(C(=O)N3CCOCC3)cc21 | 87% (inactive) | 105% (inactive) | 89.7% (inactive) | -2.82% (inactive) | 92.5 | 89.7 | -2.7% (inactive) | 29.4% (inactive)
